ChEMBL document CHEMBL4342468, “Evolution of a 4-Benzyloxy-benzylamino Chemotype to Provide Efficacious, Potent, and Isoform Selective PPARα Agonists as Leads for Retinal Disorders” (J Med Chem, 2020)

Assays:
[1] = target: T1, Peroxisome proliferator-activated receptor alpha (Homo sapiens) (UniProt Q07869); assay: Agonist activity at human PPARalpha expressed in nonhuman mammalian cells assessed as maximal increase in receptor transcriptional activity incubated for 22 to 24 hrs by luciferase reporter gene assay relative to GW590735; type: cell-based
T1 sequence (whole entry): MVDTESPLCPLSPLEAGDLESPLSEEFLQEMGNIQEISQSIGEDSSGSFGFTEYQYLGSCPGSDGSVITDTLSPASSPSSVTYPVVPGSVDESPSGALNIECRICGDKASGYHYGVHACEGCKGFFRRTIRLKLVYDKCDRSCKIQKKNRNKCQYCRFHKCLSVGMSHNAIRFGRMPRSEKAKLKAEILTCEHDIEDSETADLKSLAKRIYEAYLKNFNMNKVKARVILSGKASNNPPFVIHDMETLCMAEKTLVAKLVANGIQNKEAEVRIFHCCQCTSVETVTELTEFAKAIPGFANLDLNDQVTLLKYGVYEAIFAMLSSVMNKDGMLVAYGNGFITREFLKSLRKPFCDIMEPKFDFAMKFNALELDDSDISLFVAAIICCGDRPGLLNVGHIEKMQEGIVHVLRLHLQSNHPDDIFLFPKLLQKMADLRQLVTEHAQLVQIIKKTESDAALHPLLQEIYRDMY

[2] = target: T2, Peroxisome proliferator-activated receptor alpha (Homo sapiens, UniProt Q07869)
T2 sequence (Q07869 whole entry): T1 sequence (whole entry)

[3] = organism: Homo sapiens; assay: Selectivity index, ratio of EC50 for human PPARdelta expressed in nonhuman mammalian cells to EC50 for human PPARalpha expressed in nonhuman mammalian cells measured after 22 to 24 hrs by luciferase reporter gene assay; type: cell-based
Outline: (§1)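 Reporter cells (non-human mammalian) expressing human PPARα, γ or δ linked to a luciferase reporter were pre-incubated 4–6 h at 37 °C, 5% CO2 in medium with 10% charcoal-stripped FBS. SI = EC50(PPARγ or δ)/EC50(PPARα).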

[4] = target: T3, Peroxisome proliferator-activated receptor gamma (Homo sapiens, UniProt P37231); assay: Agonist activity at human PPARgamma expressed in nonhuman mammalian cells assessed as increase in receptor transcriptional activity incubated for 22 to 24 hrs by luciferase reporter gene assay; type: cell-based
T3 sequence (P37231 whole entry): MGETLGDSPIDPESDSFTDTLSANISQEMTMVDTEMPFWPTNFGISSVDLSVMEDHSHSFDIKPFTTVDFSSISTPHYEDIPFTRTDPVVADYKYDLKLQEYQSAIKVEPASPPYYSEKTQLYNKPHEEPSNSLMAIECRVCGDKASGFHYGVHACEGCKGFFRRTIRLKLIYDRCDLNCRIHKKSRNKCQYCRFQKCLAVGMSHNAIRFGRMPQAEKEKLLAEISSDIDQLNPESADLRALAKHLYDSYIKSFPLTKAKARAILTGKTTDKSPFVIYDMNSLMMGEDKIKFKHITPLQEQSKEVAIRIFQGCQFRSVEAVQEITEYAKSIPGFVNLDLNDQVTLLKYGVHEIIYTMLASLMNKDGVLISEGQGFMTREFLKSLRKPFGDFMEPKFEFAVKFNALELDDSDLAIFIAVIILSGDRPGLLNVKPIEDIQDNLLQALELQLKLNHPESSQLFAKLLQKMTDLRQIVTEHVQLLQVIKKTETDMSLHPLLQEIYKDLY
Outline: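 Reporter cells (nonhuman mammalian, engineered PPAR receptor with luciferase linked to response promoter) pre-incubated 4–6 h at 37 °C, 5% CO2 in medium with 10% charcoal-stripped FBS. Medium replaced with compound-containing screening medium, 22–24 h at 37 °C, then luciferase detection reagent, luminescence read. Multi-point dose-response for EC50; mean ± SEM of at least two separate experiments in triplicate.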

[5] = organism: Homo sapiens; assay: Selectivity index, ratio of EC50 for human PPARgamma expressed in nonhuman mammalian cells to EC50 for human PPARalpha expressed in nonhuman mammalian cells measured after 22 to 24 hrs by luciferase reporter gene assay; type: cell-based; outline: as §1
[6] = target: T4, Peroxisome proliferator-activated receptor delta (Homo sapiens, UniProt Q03181); assay: Agonist activity at human PPARdelta expressed in nonhuman mammalian cells assessed as increase in receptor transcriptional activity incubated for 22 to 24 hrs by luciferase reporter gene assay; type: cell-based
T4 sequence (Q03181 whole entry): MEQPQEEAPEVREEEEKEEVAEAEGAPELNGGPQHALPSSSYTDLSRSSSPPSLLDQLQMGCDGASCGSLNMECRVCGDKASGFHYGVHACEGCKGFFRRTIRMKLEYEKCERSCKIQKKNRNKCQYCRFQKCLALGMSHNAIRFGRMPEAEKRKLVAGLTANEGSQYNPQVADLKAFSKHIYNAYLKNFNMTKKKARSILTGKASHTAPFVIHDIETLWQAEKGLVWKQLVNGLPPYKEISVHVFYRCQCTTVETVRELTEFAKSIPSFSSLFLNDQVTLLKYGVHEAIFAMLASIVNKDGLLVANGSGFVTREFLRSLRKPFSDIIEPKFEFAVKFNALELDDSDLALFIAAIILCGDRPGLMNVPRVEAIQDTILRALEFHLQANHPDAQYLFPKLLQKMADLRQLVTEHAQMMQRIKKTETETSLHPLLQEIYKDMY

Structure (SMILES)	fold change (FC) [1]	EC50 [2] [nM]	further results
Cc1cc(CNc2cccc(C(=O)O)c2)ccc1OCc1ccc(I)cc1	1.5	–	–
Cc1cc(CN(C)c2cccc(C(=O)O)c2)ccc1OCc1ccc(F)cc1	2.1	67	–
CC(C)(Oc1ccc(CNc2cccc(C(=O)O)c2)cc1)c1ccc(F)cc1	0.8	8520	–
O=C(O)c1cccc(NCc2ccc(OCc3ccc(F)cc3F)cc2)c1	1.2	540	Ratio EC50 [3]: > 175; EC50 [4]: > 100000 nM; Ratio EC50 [5]: > 175; EC50 [6]: > 100000 nM
OB(O)c1cccc(NCc2ccc(OCc3ccc(F)cc3)cc2)c1	0.1	–	–
O=C(O)c1cccc(NCc2ccc(OCc3ccc(F)cc3)c(F)c2)c1	1.7	–	–
O=C(O)c1cccc(NCc2ccc(OCc3ccc(F)c(F)c3)cc2)c1	1.2	360	–
Cc1cc(CNc2cccc(C(=O)O)c2)ccc1OCc1ccc(Cl)cc1	1.2	–	–
Fc1ccc(COc2ccc(CNc3cccc(-c4nnn[nH]4)c3)cc2)cc1	1.6	–	–
Cc1cc(CNc2cc(F)cc(C(=O)O)c2)ccc1OCc1ccc(F)cc1	1.5	–	–
O=C(O)c1cc(NCc2ccc(OCc3ccc(F)cc3)cc2)ccc1F	1.2	1610	–
COc1ccc(CCOc2ccc(CNc3cccc(C(=O)O)c3)cc2)cc1	0.9	–	–
O=C(O)c1cccc(NCc2ccc(OCCc3ccccc3)cc2)c1	0.9	–	–
O=C(O)c1cccc(NCc2ccc(OCc3cc(F)cc(F)c3)cc2)c1	1.1	–	–
Cc1ccc(C(=O)O)cc1NCc1ccc(OCc2ccc(F)cc2)cc1	0.3	–	–
O=C(NO)c1cccc(NCc2ccc(OCc3ccc(F)cc3)cc2)c1	0.6	–	–
Cc1cc(OCc2ccc(F)cc2)ccc1CNc1cccc(C(=O)O)c1	1.2	1450	–
O=C(O)c1cccc(NCc2ccc(OCc3ccc(Br)cc3)cc2)c1	1.3	970	–
Cc1cc(CNc2cccc(C(=O)O)c2)ccc1OCc1ccc(F)cc1F	1.4	–	–
CC(C)(Sc1cccc(NCc2ccc(OCc3ccc(F)cc3)cc2)c1)C(=O)O	1.1	–	–
O=C(O)c1cccc(NCc2ccc(OCc3ccc(C(F)(F)F)cc3)cc2)c1	0.9	960	–
Cc1cc(CNc2cccc(OC(C)(C)C(=O)O)c2)ccc1OCc1ccc(F)cc1	1.6	–	–
CC(C)(Oc1cccc(NCc2ccc(OCc3ccc(F)cc3)cc2)c1)C(=O)O	2	–	–
O=C(O)c1cccc(NCc2ccc(OCc3ccc(F)cc3)c(Cl)c2)c1	1.5	–	–
O=C(O)c1cccc(NCc2ccc(OCc3cccc(F)c3)cc2)c1	1.2	1180	–
